Assay results collected from several papers.
Target: Interleukin-1 receptor-associated kinase 1 (IRAK1, Homo sapiens, UniProt P51617)

COc1cccc2c(NCc3ccccc3)nc(-n3c(N)nc4ccccc43)nc12 — inhibition (target engagement in cells; inhibitor; chemoproteomics; 20 mM): -2.2%
CC(C)(O)[C@H]1CC[C@H](Nc2ccc3ncc(-c4cccc(C(F)(F)F)c4)n3n2)CC1 — remaining activity (enzyme activity; inhibitor; 1 µM): 87.1%
O=C(NC[C@@H]1[C@H]2CN(C(=O)OCc3cc(C(F)(F)F)cc(C(F)(F)F)c3)C[C@@H]12)c1ccc2[nH]nnc2c1 — remaining binding (cell-free assay; competition with immobilised ligand; 1 µM): 98%
FC(F)(F)Oc1cccc(-c2cnc3ccc(-c4ccncc4)nn23)c1 — activity vs control (enzyme activity; inhibitor; radiometric; 5 µM): 24%
CCN(CC)CCNC(=O)c1c(C)[nH]c(/C=C2\C(=O)Nc3ccc(F)cc32)c1C — inhibition (enzyme activity; inhibitor; 0.3 µM): 31%
O=C1NC(=O)c2cc(Nc3ccc(F)cc3)c(Nc3ccc(F)cc3)cc21 — remaining signal (cell-free assay; 0.5 µM): 88.5%
CNC(=O)c1cc(Oc2ccc(NC(=O)Nc3ccc(Cl)c(C(F)(F)F)c3)cc2)ccn1 — inhibition (enzyme activity; inhibitor; 0.3 µM): -4%
Cc1nc(Cc2cccc(C(F)(F)F)c2)sc1-c1ccc(C(N)=O)nc1 — remaining binding (cell-free assay; competition with immobilised ligand; 1 µM): 100%
COc1cc(-c2cc(-c3ccc(N4CCNCC4)cc3)cnc2C)cc(OC)c1OC — inhibition (enzyme activity; inhibitor; 0.1 µM): 2%
NS(=O)(=O)c1cc(NC(=O)C2(c3ccccc3Cl)CC2)ccc1Oc1cccc(Cl)c1 — remaining binding (cell-free assay; competition with immobilised ligand; 1 µM): 79%
c1ccc(CNc2nc(N3CCOc4ccccc43)nc3c2CCCC3)cc1 — inhibition (target engagement in cells; inhibitor; chemoproteomics; 20 mM): -2.4%
CCCOc1ccc(OC)c(F)c1C(=O)c1ccc(C(=O)N[C@@H]2CNC[C@H]2NC(=O)c2ccc3[nH]ncc3c2)cc1 — remaining activity (enzyme activity; inhibitor; 10 µM): 49%
Cc1cc(C)c(-n2ccn3nc(-c4cccnc4)cc23)cc1NC(=O)c1cc(C#N)cc(S(F)(F)(F)(F)F)c1 — remaining binding (cell-free assay; competition with immobilised ligand; 0.1 µM): 87.3%
COc1cc(Nc2cnc(C#N)c(O[C@H](C)CN(C)C)n2)ncc1-c1cnn(C)c1 — remaining activity (enzyme activity; inhibitor; radiometric; 1 µM): 17%
COc1cc2nccc(Oc3ccc(NC(=O)c4c5n(n(-c6ccc(F)cc6)c4=O)CCCC5)cc3)c2cc1OC — inhibition (enzyme activity; inhibitor; 0.1 µM): -7%
CC(=O)N1CCC(c2ccc(C(=O)NC3=NCCN3)cc2C(F)(F)F)CC1 — remaining binding (cell-free assay; competition with immobilised ligand; 1 µM): 78%
Cc1cc(NC(=O)c2cccc3cc(-c4cccc5[nH]nc(N)c45)ccc23)ccc1F — activity vs control (enzyme activity; inhibitor; 0.1 µM): 100%
O=C(Nc1cnn(-c2csc(C(=O)NC3COC3)c2)c1)Nc1ccccc1Cl — remaining activity (enzyme activity; inhibitor; 5 µM): 112%
Cc1ccc(C(=O)Nc2ccc(CN3CCN(C)CC3)c(C(F)(F)F)c2)cc1C#Cc1cnc2cccnn12 — remaining activity (enzyme activity; inhibitor; 23.5 nM): 54%
COc1cc(Cl)c(C(=O)N[C@@H](CN[C@H]2CC[C@@H](N)CC2)Cc2ccc(C#N)cc2)cc1-c1ccc(CN[C@H](C)c2ccc(C)cc2)o1 — remaining activity (enzyme activity; inhibitor; 1 µM): 97%
Cc1ccc(Nc2nccc(N(C)c3ccc4c(C)n(C)nc4c3)n2)cc1S(N)(=O)=O — inhibition (enzyme activity; inhibitor; 0.3 µM): -6%
CN(C)C1CCN(CC#Cc2nn(C3CCCC3)c3nc(NCc4ccccc4)ncc23)C1 (stereo not drawn) — inhibition (enzyme activity; inhibitor; FRET; 10 µM): 37%
c1ccc(N2CCN(Cc3nc4ccccc4[nH]3)CC2)nc1 — remaining binding (binding; competition with immobilised ligand; 1 µM): 100%
CC(C)(C)c1nc2c(s1)c1nc(N)ncc1c1ccc(NS(=O)(=O)c3c(F)cccc3F)c(F)c12 — remaining activity (enzyme activity; inhibitor; radiometric; 1 µM): 90%
CNC(=O)Nc1ccc2c(c1)CC[C@@]21OC(=O)N(CC(=O)N(Cc2ccc(F)cc2)[C@@H](C)C(F)(F)F)C1=O — remaining binding (cell-free assay; competition with immobilised ligand; 1 µM): 71%
Cc1ccc(C(=O)NCc2ccsc2)cc1C#Cc1cn(C(C)C)c2ncnc(N)c12 — activity vs control (enzyme activity; inhibitor; 1 µM): 86%
Oc1cccc(-c2nc(N3CCOCC3)c3oc4ncccc4c3n2)c1 — remaining signal (cell-free assay; 0.5 µM): 84.2%
Cc1nc(N2CC[C@@H](O)C2)ncc1-c1cc(C(F)(F)F)cc2[nH]ncc12 — remaining binding (binding; competition with immobilised ligand; 1 µM): 100%
O=C(Nc1cnn(-c2csc(C(=O)NC3COC3)c2)c1)Nc1c(F)cccc1Cl — remaining activity (enzyme activity; inhibitor; 5 µM): 107%
CC/C(=N\NC(=O)NCc1cccc(O)c1)c1ccc(O)c(C)c1O — inhibition (enzyme activity; inhibitor; 0.1 µM): -0.6%
